Assay results from ChEMBL document CHEMBL1123710, “Molecular structure of the dihydropyridazinone cardiotonic 1,3-dihydro-3,3-dimethyl-5-(1,4,5,6-tetrahydro-6-oxo-pyridazinyl)- 2H-indol-2-one, a potent inhibitor of cyclic AMP phosphodiesterase” (1987).

Assays:
Canis familiaris [1] = assay: Myocardial contractility was determined after intravenous administration in phenobarbital anesthetized dogs (n=4).; format: functional; conditions: Canis lupus familiaris, Myocardium
How it was run: (§1)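 Dogs under anesthesia; Walton-Brodie strain-gauge arch sutured to right ventricle, tension set at 50 g. Increasing iv doses via femoral vein at 5-min intervals, peak responses recorded; vehicle injections tested. Inotropic ED50 by linear regression, mean ± SEM. Preload/afterload independence confirmed with dextran bolus and aortic compression.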

Canis familiaris [2] = assay: Percent increase in heart rate (HR) in anesthetized dogs was determined; format: functional, Canis lupus familiaris
Canis familiaris [3] = assay: Percent decrease in mean arterial blood pressure (MAP) was determined in anesthetized dogs; format: functional, Canis lupus familiaris
How it was run: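 Femoral arterial pressure in anesthetized dogs via heparin-filled catheter and pressure transducer; baseline MAP 99 ± 3 mmHg. Escalating iv doses via femoral vein every 5 min, peak responses taken. Value is percent change in mean arterial pressure at the inotropic ED50 dose.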

Canis familiaris [4] = assay: Myocardial contractility was determined after intravenous administration in phenobarbital-anesthetized dogs (n=4).; format: functional; conditions: Canis lupus familiaris, Myocardium; how it was run: as §1
Canis familiaris [5] = assay: Myocardial contractility was determined after intravenous administration in phenobarbital-anesthetized dogs; format: functional; conditions: Canis lupus familiaris, Myocardium; how it was run: as §1

Cc1cc(O)nnc1-c1ccc2c(c1)C(C)(C)C(=O)N2
ED50 (Canis familiaris [1]): 32.6 µg/kg
Increase (Canis familiaris [2]): 15%
Decrease (Canis familiaris [3]): 20%

CC1CC(=O)NN=C1c1ccc2c(c1)C(C)(C)C(=O)N2 (configuration not stated)
Increase (Canis familiaris [2]): 20%
ED50 (Canis familiaris [4]): 3.6 µg/kg
Decrease (Canis familiaris [3]): 31%

CC1(C)C(=O)Nc2ccc(-c3ccc(O)nn3)cc21
Increase (Canis familiaris [2]): 24%
Decrease (Canis familiaris [3]): 18%
ED50 (Canis familiaris [5]): 7.4 µg/kg

CC1(C)C(=O)Nc2ccc(C3=NNC(=O)CC3)cc21 [INDOLIDAN]
Increase (Canis familiaris [2]): 12%
ED50 (Canis familiaris [4]): 6.8 µg/kg
Decrease (Canis familiaris [3]): 15%
